Test results published in ChEMBL document CHEMBL3861992 (Bioorg Med Chem Lett, 2016).
The source made the active and inactive calls. No cut-off for these calls is given here.

What was measured:
[1] = target: Amyloid-beta precursor protein (Homo sapiens, UniProt P05067); experiment: Inhibition of amyloid beta (1 to 42 residues) (unknown origin) aggregation after 24 hrs by thioflavin T fluorescence assay
[2] = target: Microtubule-associated protein tau (Homo sapiens, UniProt P10636); experiment: Inhibition of recombinant human TAU three-repeat microtubule-binding domain aggregation expressed in Escherichia coli after 16 hrs by thioflavin T fluorescence assay
Microtubule-associated protein tau, sequence (P10636 whole entry, the tested form may be a part): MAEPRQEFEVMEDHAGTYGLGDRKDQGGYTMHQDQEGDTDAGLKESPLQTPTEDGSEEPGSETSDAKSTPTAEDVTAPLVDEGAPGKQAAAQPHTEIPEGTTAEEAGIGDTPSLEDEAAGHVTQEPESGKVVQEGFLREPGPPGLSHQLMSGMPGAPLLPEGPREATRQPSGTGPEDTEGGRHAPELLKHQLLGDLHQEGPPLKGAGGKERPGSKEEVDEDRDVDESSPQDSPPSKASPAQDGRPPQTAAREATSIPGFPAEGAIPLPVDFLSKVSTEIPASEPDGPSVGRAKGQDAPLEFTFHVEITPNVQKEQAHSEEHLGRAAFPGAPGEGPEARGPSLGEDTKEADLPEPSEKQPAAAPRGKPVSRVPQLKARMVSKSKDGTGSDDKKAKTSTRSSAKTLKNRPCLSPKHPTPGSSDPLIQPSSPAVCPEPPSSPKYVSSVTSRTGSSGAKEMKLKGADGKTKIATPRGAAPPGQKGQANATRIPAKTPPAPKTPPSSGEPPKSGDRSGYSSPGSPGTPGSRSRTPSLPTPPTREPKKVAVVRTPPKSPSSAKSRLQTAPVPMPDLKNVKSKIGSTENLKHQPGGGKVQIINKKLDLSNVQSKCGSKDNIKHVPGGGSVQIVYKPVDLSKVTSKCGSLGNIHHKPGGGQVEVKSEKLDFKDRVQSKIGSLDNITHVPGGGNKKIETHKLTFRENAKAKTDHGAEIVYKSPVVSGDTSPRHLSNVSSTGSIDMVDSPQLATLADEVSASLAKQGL

[3] = Cmax in Sprague-Dawley rat at 50 mg/kg, po after 30 mins by LC-MS/MS analysis; assay type: ADME, organism-based; design: dose 50 mg/kg, route oral; conditions: in vivo
In short: (§1)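 SD rats dosed orally at 50 mg/kg; plasma drug levels followed up to 3 h. Mean ± SD, n = 3.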

[4] = Drug uptake in Sprague-Dawley rat brain at 50 mg/kg, po after 3 hrs by LC-MS/MS analysis; assay type: ADME, organism-based; conditions: read-out: Drug uptake
In short: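 Brains collected from SD rats 3 h after a 50 mg/kg oral dose; tissue drug concentration measured per g tissue. Mean ± SD, n = 3.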

[5] = Plasma concentration in Sprague-Dawley rat at 50 mg/kg, po after 3 hrs by LC-MS/MS analysis; assay type: ADME, organism-based; in short: as §1
Mus musculus = experiment: In vivo inhibition of human tau aggregation in JNPL3 human tau P301L transgenic mouse model assessed as reduction in amount of sarkosyl-insoluble tau in brain at 20 to 40 mg/kg/day, po for 4 weeks by ELISA; assay type: functional, organism-based
[6] = Tmax in mouse; assay type: ADME, organism-based; conditions: in vivo
[7] = Drug uptake in Sprague-Dawley rat plasma at 5 mg/kg, iv up to 3 hrs by LC-MS/MS analysis; assay type: ADME, organism-based; conditions: in vivo
In short: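 SD rats given 5 mg/kg intravenously; plasma concentrations sampled up to 3 h post-dose. Mean ± SD, n = 3.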

Amyloid-beta precursor protein, sequence (P05067 whole entry, the tested form may be a part): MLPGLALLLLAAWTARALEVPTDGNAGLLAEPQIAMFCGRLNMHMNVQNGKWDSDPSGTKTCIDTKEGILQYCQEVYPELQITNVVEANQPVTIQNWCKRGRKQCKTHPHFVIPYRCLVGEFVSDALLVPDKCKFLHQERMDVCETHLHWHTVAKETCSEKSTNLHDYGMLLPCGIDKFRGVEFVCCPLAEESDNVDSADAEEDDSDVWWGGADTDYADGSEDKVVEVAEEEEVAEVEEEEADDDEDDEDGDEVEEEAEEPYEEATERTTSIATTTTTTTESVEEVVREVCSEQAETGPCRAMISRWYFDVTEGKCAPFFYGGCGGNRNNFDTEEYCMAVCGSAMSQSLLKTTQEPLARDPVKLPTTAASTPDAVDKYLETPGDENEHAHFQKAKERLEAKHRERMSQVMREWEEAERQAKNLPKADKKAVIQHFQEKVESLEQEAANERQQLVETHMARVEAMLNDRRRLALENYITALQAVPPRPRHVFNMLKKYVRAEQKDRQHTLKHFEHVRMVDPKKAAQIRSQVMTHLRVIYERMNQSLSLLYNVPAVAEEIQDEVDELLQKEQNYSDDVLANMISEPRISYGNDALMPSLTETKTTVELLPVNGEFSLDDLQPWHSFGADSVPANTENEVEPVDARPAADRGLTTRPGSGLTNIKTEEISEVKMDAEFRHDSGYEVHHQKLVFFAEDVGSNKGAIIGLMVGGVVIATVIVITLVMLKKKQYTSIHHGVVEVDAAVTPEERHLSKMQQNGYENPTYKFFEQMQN

IC50 [1] [nM] | IC50 [2] [nM] | SMILES | also measured
1600 | 910 | COc1cc(/C=C/C(=O)CC(=O)/C=C/c2c(O)cccc2OC)ccc1O | 
5400 | 690 | COc1cc(/C=C/C(=O)CC(=O)/C=C/c2cccc(OC)c2O)ccc1O | 
1800 | 920 | COc1ccc(O)c(/C=C/C(=O)CC(=O)/C=C/c2ccc(O)c(OC)c2)c1 | 
520 | 230 | COc1cc(O)ccc1/C=C/C(=O)CC(=O)/C=C/c1ccc2cc[nH]c2c1 | 
2100 | 520 | COc1ccc(/C=C/C(=O)CC(=O)/C=C/c2ccc(O)c(OC)c2)cc1O | 
920 | 580 | COc1cc(/C=C/C(=O)CC(=O)/C=C/c2ccc(O)cc2OC)ccc1O | 
1900 | 710 | COc1cc(/C=C/C(=O)CC(=O)/C=C/c2cccc(O)c2OC)ccc1O | 
1300 | 600 | COc1cc(/C=C/C(=O)CC(=O)/C=C/c2cc(O)ccc2OC)ccc1O | 
930 | 1400 | COc1ccc(/C=C/C(=O)CC(=O)/C=C/c2ccc(O)c(OC)c2)c(O)c1 | 
610 | 700 | COc1ccc(/C=C/C(=O)CC(=O)/C=C/c2ccc3cc[nH]c3c2)c(OC)c1 | 
4600 | > 10000 | COc1cc(O)ccc1/C=C/C(=O)CC(=O)/C=C/c1ccc(O)cc1OC | 

The next lines start with the compound.

SMILES | IC50 [1] [nM] | IC50 [2] [nM] | also measured
COc1cc(/C=C/C(=O)CC(=O)/C=C/c2cccnc2)ccc1O | > 10000 | > 10000 | 
COc1cc(OCc2ccccn2)ccc1/C=C/C(=O)CC(=O)/C=C/c1ccc2cc[nH]c2c1 | 470 | 330 | Cmax [3]: 5.7 ng/mL; concentration at 3 h [4]: 1 ng/g
COc1cc(/C=C/C(=O)CC(=O)/C=C/c2ccccc2)ccc1O | 2200 | 1400 | 
COc1cc(/C=C/C(=O)CC(=O)/C=C/c2ccc(O)c(OC)c2)ccc1O [CURCUMIN] |  |  | concentration at 3 h [4]: 13 ng/g
COc1cc(OCc2ccccc2)ccc1/C=C/C(=O)CC(=O)/C=C/c1ccc2cc[nH]c2c1 | 5400 | 610 | 
COc1cc(OCC2CCCO2)ccc1/C=C/C(=O)CC(=O)/C=C/c1ccc2cc[nH]c2c1 (stereo not drawn) | 2500 | 420 | 
COc1cc(/C=C/C(=O)CC(=O)/C=C/c2ccco2)ccc1O | 760 | 2000 | 
CN(C)c1ccc2nc3ccc(=[N+](C)C)cc-3sc2c1 [METHYLENE BLUE ANHYDROUS] | 500 |  | 
COc1cc(/C=C/C(=O)CC(=O)/C=C/c2ccc3ccccc3c2)ccc1O | 590 | 420 | 
COc1cc(/C=C/C(=O)CC(=O)/C=C/c2ccc3c(c2)OCO3)ccc1O | 3700 | 1200 | 
COc1cc(/C=C/C(=O)CC(=O)/C=C/c2ccc3cc[nH]c3c2)ccc1O | 420 | 440 | 
COc1cc(O)cc(/C=C/C(=O)CC(=O)/C=C/c2ccc(O)c(OC)c2)c1 | 1100 | 320 | 
COc1cc(OCc2ccccn2)ccc1/C=C/c1cc(/C=C/c2ccc3cc[nH]c3c2)[nH]n1 | 1200 | 660 | concentration at 3 h [5]: 466 ng/mL; inhibition (Mus musculus): Active; Tmax [6]: 6 h; concentration at 3 h [4]: 276 ng/g; Drug uptake [7]: Active
